Measured values gathered from unrelated publications.
Compare with care: the assays were run in different laboratories.
Target: Serine/threonine-protein kinase Nek2 (NEK2, Homo sapiens, UniProt P51955)

SMILES | effect on | mode | method | tested at | measurement | value
CC(C)(C)C(=O)c1sc(NC2CCCCC2)nc1N | enzyme activity | inhibitor | – | 10 µM | remaining activity | 93%
CC(=O)Nc1c(C(C)=O)c(=O)n(C)c2nc(-c3ccc(Cl)cc3Cl)c(-c3ccc(Cl)cc3)cc12 | cell-free assay | – | competition with immobilised ligand | 1 µM | remaining binding | 100%
FC(F)(F)Oc1cccc(-c2cnc3ccc(-c4ccncc4)nn23)c1 | enzyme activity | inhibitor | radiometric | 5 µM | activity vs control | 88%
Cc1noc([C@H]2C[C@@H](c3ccc(C(F)(F)F)cc3)CN(C(=O)N3CCS(=O)(=O)C3)C2)n1 | cell-free assay | – | competition with immobilised ligand | 1 µM | remaining binding | 100%
CC(C)c1ccc(NC(=O)c2cccs2)c(-c2nc3ccccc3[nH]c2=O)c1 | enzyme activity | inhibitor | – | 1 µM | activity vs control | 93%
C=CC(=O)Nc1cc(Nc2nccc(Nc3cc(Cl)c(F)cc3C(C)(C)O)n2)c(OC)cc1N1CC[C@@H](N(C)C)C1 | enzyme activity | inhibitor | – | 1 µM | inhibition | 5%
Nc1cnc(N2CCc3cc(S(=O)(=O)Nc4c(F)cc(Cl)cc4F)cc(N4CCCC4=O)c32)nc1 | cell-free assay | – | competition with immobilised ligand | 1 µM | remaining binding | 89%
Cn1c2c(c3ccc(Cl)c(Cl)c31)C(C#N)C1(CCOCC1)NC2=O (stereo not shown) | thermal stability | – | DSF | 10 µM | ΔTm | -0.2 °C
CC(C)(O)[C@H]1CC[C@H](Nc2ccc3ncc(-c4cccc(C(F)(F)F)c4)n3n2)CC1 | enzyme activity | inhibitor | – | 1 µM | remaining activity | 100%
Clc1ccc(Nc2nnc(Cc3ccncc3)c3ccccc23)cc1 | cell-free assay | – | – | 0.5 µM | remaining signal | 101%
Cc1c(NC(=O)c2cc(C(N)=O)nc3cc(F)ccc23)c(C(F)(F)F)nn1Cc1ccc(C#N)cc1 | cell-free assay | – | competition with immobilised ligand | 1 µM | remaining binding | 100%
Cc1ccc(C(=O)NCc2ccsc2)cc1C#Cc1cn(C(C)C)c2ncnc(N)c12 | enzyme activity | inhibitor | – | 1 µM | activity vs control | 111%
N#CCCc1ccc2c(c1)-c1[nH]c3ccc([N+](=O)[O-])cc3c1CC(=O)N2 | cell-free assay | – | – | 0.5 µM | remaining signal | 92.7%
COc1cc(Nc2cnc(C#N)c(O[C@H](C)CN(C)C)n2)ncc1-c1cnn(C)c1 | enzyme activity | inhibitor | radiometric | 10 µM | remaining activity | 64%
CCN(CC)CCNC(=O)c1c(C)[nH]c(/C=C2\C(=O)Nc3ccc(F)cc32)c1C | enzyme activity | inhibitor | – | 10 µM | inhibition | 28%
CC(C)CC(=O)N1CCc2nc(-c3ccc(Br)cc3)nc(N(C)Cc3ccccc3)c2C1 | cell-free assay | – | competition with immobilised ligand | 0.1 µM | remaining binding | 100%
CNCc1ccc(-c2cc(-c3nc(-c4ccc(S(=O)(=O)C(C)C)cc4)cnc3N)on2)cc1 | enzyme activity | inhibitor | – | 2 µM | inhibition | 2%
Cn1c2c(c3ccc(Cl)c(Cl)c31)C(C#N)C1(CCCC1)NC2=O (stereo not shown) | thermal stability | – | DSF | 10 µM | ΔTm | 0.3 °C
COc1cc2ncnc(Nc3ccc(Oc4ccccc4)c(C)c3C)c2cc1OC | enzyme activity | inhibitor | – | 1 µM | inhibition | 1%

SMILES | effect on | mode | method | tested at | measurement | value
FC(F)(F)c1ccc2c(c1)nc(-c1cccnc1)n2C1CC1 | cell-free assay | – | competition with immobilised ligand | 1 µM | remaining binding | 100%
Cc1cnc(NC2CCOCC2)nc1-n1cnc(C(=O)NC(CN)c2cc(F)cc(Cl)c2)c1 (stereo not shown) | enzyme activity | inhibitor | radiometric | 1 µM | remaining activity | 36%
CC/C(=N\NC(=O)NCc1cccc(O)c1)c1ccc(O)c(C)c1O | enzyme activity | inhibitor | – | 0.1 µM | inhibition | -2.4%
Oc1cccc(-c2nc(N3CCOCC3)c3oc4ncccc4c3n2)c1 | enzyme activity | inhibitor | – | 10 µM | remaining activity | 86%
CN(C)C1CCN(CC#Cc2nn(C3CCCC3)c3nc(NCc4ccccc4)ncc23)C1 (stereo not shown) | enzyme activity | inhibitor | FRET | 10 µM | inhibition | 15%
CNC(=O)c1cc(Oc2ccc(NC(=O)Nc3ccc(Cl)c(C(F)(F)F)c3)cc2)ccn1 | enzyme activity | inhibitor | – | 0.3 µM | inhibition | -1%
CCN(CC)c1ccc(C2=NNC(=O)CC2C)cc1[N+](=O)[O-] (stereo not shown) | enzyme activity | inhibitor | – | 10 µM | remaining activity | 91%
CN1CCC2(CC1)NC(=O)c1c(c3ccc(Cl)c(Cl)c3n1C)C2C#N (racemic) | thermal stability | – | DSF | 10 µM | ΔTm | 0.1 °C
O=C(Nc1cnn(-c2csc(C(=O)NC3COC3)c2)c1)Nc1c(F)cccc1Cl | enzyme activity | inhibitor | – | 5 µM | remaining activity | 96.2%
COc1cc(Cl)c(C(=O)N[C@@H](CN[C@H]2CC[C@@H](N)CC2)Cc2ccc(C#N)cc2)cc1-c1ccc(CN[C@H](C)c2ccc(C)cc2)o1 | enzyme activity | inhibitor | – | 1 µM | remaining activity | 114%
CC(C)(C)c1nc(-c2cccc(NS(=O)(=O)c3c(F)cccc3F)c2F)c(-c2ccnc(N)n2)s1 | enzyme activity | inhibitor | radiometric | 1 µM | remaining activity | 83%
Cc1c(NC(=O)c2cc(C(N)=O)nc3cc(F)ccc23)c(C(F)(F)F)nn1Cc1ccc(C(C)(C)C)cc1 | cell-free assay | – | competition with immobilised ligand | 1 µM | remaining binding | 100%
Nc1ncnc2occ(-c3ccc(NC(=O)Nc4cc(C(F)(F)F)ccc4F)cc3)c12 | cell-free assay | inhibitor | – | 20 µM | remaining signal | 2.1%
CN(C(=O)c1ccccc1)c1cc(N(C)c2ccc3c(c2)CCc2ccc(C(=O)NCCN4CCOCC4)cc2C3=O)ccc1F | cell-free assay | – | competition with immobilised ligand | 1 µM | remaining binding | 96%
Cc1ccc(Nc2nccc(N(C)c3ccc4c(C)n(C)nc4c3)n2)cc1S(N)(=O)=O | enzyme activity | inhibitor | – | 10 µM | inhibition | 91%
COc1cc2ncnc(Nc3ccc(F)c(Cl)c3)c2cc1OCCCN1CCOCC1 | cell-free assay | – | – | 0.5 µM | remaining signal | 98.4%
Cn1c2c(c3ccc(Cl)c(Cl)c31)C(C#N)C(C)(C)NC2=O (stereo not shown) | thermal stability | – | DSF | 10 µM | ΔTm | -0.9 °C
CCCOc1ccc(OC)c(F)c1C(=O)c1ccc(C(=O)N[C@@H]2CNC[C@H]2NC(=O)c2ccc3[nH]ncc3c2)cc1 | enzyme activity | inhibitor | – | 10 µM | remaining activity | 66%
